XiGFP reactiv: activators of inactive X chromosome reactivation, primary screen, imaging, XiGFP fibroblasts, GFP high-content imaging, set 2; activation, % at 7.58 µM; 0.055% of 360,000 active; XiGFP mouse fibroblasts, % GFP-positive cells imaging, 3 d; cells co-treated with 5-aza-dC sensitizer; scaled so ellipticine positive control = 100%;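 active = mean normalized replicate activation at least 10% and every replicate at or above 10%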
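System: 68-5-11 XiGFP fibroblast line; Timing: 3 days compound exposure; Compound dosing: one concentration, pinned; Benchmarks: positive control ellipticine, 6 µM final; Buffer or medium: DMEM containing 5-aza-dC.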
CFTR F508del cor: F508del CFTR correction, initial screen, CFBE line, single point | activity (quench increase), % at 7.58 µM | 0.36% of 350,000 active | CFBE cells, YFP halide quenching; stimulated with forskolin plus potentiator P3; % fluorescence drop versus neutral controls;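 active = mean added fluorescence quench of at least 8% versus neutral control, with both replicates also reaching 8%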;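 note: cells transiently co-express mutant CFTR-F508del with the halide-sensitive YFP; corrector assay measuring rescue of mutant channel to the surface after 24 h compound exposure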
E-sel inducer: E-selectin induction in HUVECs, primary screen, imaging, HUVEC, immunofluorescence imaging, single point | normalized: neutral wells 0, TNF-alpha wells 100 | activation, % at 7.58 µM | 0.37% of 260,000 active | AID 686992, 2013;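 active = mean E-selectin-positive cell signal at least 10% of the positive control, reached in at least 60% of replicates, without over 20% cell loss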
Target sequence (P16581 whole entry, looked up): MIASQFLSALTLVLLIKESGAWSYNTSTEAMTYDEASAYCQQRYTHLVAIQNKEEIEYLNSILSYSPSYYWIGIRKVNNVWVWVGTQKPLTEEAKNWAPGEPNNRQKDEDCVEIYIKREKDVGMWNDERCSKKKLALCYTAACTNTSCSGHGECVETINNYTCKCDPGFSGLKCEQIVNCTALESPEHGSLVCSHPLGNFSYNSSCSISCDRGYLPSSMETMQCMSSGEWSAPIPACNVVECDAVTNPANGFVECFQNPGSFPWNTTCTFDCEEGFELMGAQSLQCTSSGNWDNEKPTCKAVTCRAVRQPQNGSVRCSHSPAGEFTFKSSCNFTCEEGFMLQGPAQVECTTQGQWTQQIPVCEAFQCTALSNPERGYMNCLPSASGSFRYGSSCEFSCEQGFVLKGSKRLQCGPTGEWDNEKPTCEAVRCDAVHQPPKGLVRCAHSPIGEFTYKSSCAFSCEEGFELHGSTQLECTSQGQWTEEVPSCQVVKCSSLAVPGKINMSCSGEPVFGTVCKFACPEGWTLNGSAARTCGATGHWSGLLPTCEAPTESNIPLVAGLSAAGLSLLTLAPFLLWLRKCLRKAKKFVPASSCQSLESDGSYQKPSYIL
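Material: HUVEC primary endothelial cells; Amount: 3,000 cells per well; Dosing: single concentration; Medium: EGM-2 growth medium on 0.1% gelatin-coated wells; Read-out basis: percent E-selectin-positive cells; Signal: immunofluorescence imaging; Control set: TNF-alpha, DMSO.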
Of the large screens only hits and unclear results are named; the others gave an inactive call. Shown are actives, neighbours in structure and some others; about 0.61% of the full set was active somewhere.

CO[C@@H]1CN(C)C(=O)c2cc(NC(=O)Cc3ccccc3)ccc2OC[C@@H](C)N(CC2CC2)C[C@@H]1C	none
O=C(NCCN1CCCCC1)[C@@H]1N[C@@H]2c3ccc(-c4cccnc4)c(=O)n3C[C@@H]2[C@H]1CO	none (no result: CFTR F508del cor)
Oc1cccc2cc(Nc3ccccc3)cnc12	CFTR F508del cor 10.0
CCS(=O)(=O)N1CC(=O)N2[C@H](CO)[C@@H](c3ccc(C#CC4CC4)cc3)[C@H]2C1	none
C[C@@H]1CN([C@@H](C)CO)C(=O)c2cc(NC(=O)Cn3cnnn3)ccc2O[C@@H]1CN(C)S(=O)(=O)c1ccc(F)cc1	none
COc1ccc(/C=C2/SC(=S)N(Cc3ccccc3)C2=O)cc1O	none
Fc1cccc(F)c1/C=N/Nc1ccccn1	none
C[C@H](CO)N1C[C@H](C)[C@@H](CN(C)C(=O)Nc2ccc(C(F)(F)F)cc2)Oc2ccc(NC(=O)Cn3cnnn3)cc2CC1=O	none
COc1ccc2c3c(n(C)c2c1)[C@H](CO)N(C(=O)C1CC1)CC31CCN(Cc2cccc(F)c2)CC1	CFTR F508del cor 15
CN(C)c1ccc(C=C2SC(=S)N(Cc3ccco3)C2=O)cc1	none
O=C(NN=Cc1c(O)ccc2ccccc12)C1CC1	none
C[C@H](CO)N1C[C@H](C)[C@H](CN(C)Cc2ccccc2)Oc2ncc(/C=C/c3ccccc3)cc2C1=O	none
COc1ccc(N(C(=O)c2snc(C(N)=O)c2N)C(C(=O)NCc2ccc(F)cc2)c2ccc(C)o2)c(OC)c1 (centres undefined)	none
O=C(C[C@@H]1CC[C@H]2[C@@H](COC[C@H](O)CN2Cc2cccc(C(F)(F)F)c2)O1)NCc1ccc(F)cc1	none
COC(=O)c1[nH]c2c(c1C)C(=O)CC(c1ccc(OC)c(OC)c1)C2 (centres undefined)	none
CCOC(=O)/C=c1\s/c(=C\c2ccccc2C)c(=O)n1CC(=O)NCc1ccc2c(c1)OCO2	none (no result: E-sel inducer)
Oc1ccc2ccccc2c1C=NNc1ccccn1	CFTR F508del cor 9.7
C[C@@H]1CN([C@H](C)CO)C(=O)Cc2cc(NC(=O)c3ccncc3)ccc2O[C@H]1CN(C)C(=O)Nc1ccc(C(F)(F)F)cc1	none
C[C@H](CO)N1C[C@H](C)[C@@H](CN(C)Cc2ccc3c(c2)OCO3)Oc2c(NS(=O)(=O)c3cn(C)cn3)cccc2C1=O	none
COc1ccccc1NC(=S)N(Cc1ccco1)Cc1cc2cc(C)cc(C)c2[nH]c1=O	CFTR F508del cor 10.4
Cc1cc(C)c2nc(Cl)c(CN(Cc3ccco3)C(=O)Nc3ccccc3C)cc2c1	CFTR F508del cor 10.7 (no result: XiGFP reactiv, E-sel inducer)
O=S(=O)(NCc1cccnc1)c1ccc(Cl)c2ccccc12	E-sel inducer 27
CC(CN1CCCCC1)OC(=O)c1ccco1 (centres undefined)	E-sel inducer 39
C[C@H](CO)N1C[C@H](C)[C@@H](CN(C)S(=O)(=O)c2cccs2)Oc2ccc(NC(=O)Nc3ccc(F)cc3)cc2C1=O	none
CCC(=O)N1CC2(C1)CN(C(=O)NC1CCCC1)[C@@H](CO)c1c2c2ccc(OC)cc2n1C	none (no result: CFTR F508del cor, E-sel inducer)
O=C(O)C1CCN(c2nc(-c3ccccc3)c3cc(Br)ccc3n2)CC1	E-sel inducer 34
COc1ccc(Cl)cc1NC(=O)CN(C)CC(=O)Nc1ccc(Br)cc1	none
COc1ccccc1N(C(=O)c1snc(C(N)=O)c1N)C(C(=O)NCc1ccccc1)c1ccc(C)o1 (centres undefined)	E-sel inducer 33
C=CCN(CC=C)C(=S)Nc1ccc(OC)c(OC)c1	CFTR F508del cor 13 (no result: E-sel inducer)
CC(C)NC(=O)N(C)C[C@@H]1Oc2ncc(C#Cc3ccc(F)cc3)cc2C(=O)N([C@@H](C)CO)C[C@H]1C	none
O=C1c2ccccc2C(=O)c2c(NCc3cccnc3)cccc21	none (no result: XiGFP reactiv, CFTR F508del cor)
O=C(c1cc2ccccc2[nH]1)N1O[C@@H]2C=C[C@H]1C2	none (no result: E-sel inducer)
Cn1cnc(S(=O)(=O)N[C@H]2C=C[C@@H](CC(=O)N3CCN(c4ccccc4)CC3)O[C@H]2CO)c1	none
C[C@@H]1CN([C@@H](C)CO)C(=O)c2cccc(N(C)C)c2O[C@@H]1CN(C)C(=O)Nc1ccc(C(F)(F)F)cc1	none (no result: E-sel inducer)
CN(C)C(=O)C(CCN1CCC(O)(c2ccc(Cl)cc2)CC1)(c1ccccc1)c1ccccc1	CFTR F508del cor 10.9
Cc1noc(C)c1S(=O)(=O)N(C)C[C@@H]1OCCCC[C@@H](C)Oc2ccc(NC(=O)C3CCCCC3)cc2C(=O)N([C@@H](C)CO)C[C@@H]1C	none
CC(C)NC(=O)Nc1ccc2c(c1)C(=O)N([C@@H](C)CO)C[C@@H](C)[C@H](CN(C)Cc1ccc(C(F)(F)F)cc1)O2	E-sel inducer 38
CCCCc1nc(Cl)c(CO)n1Cc1ccc(-c2ccccc2-c2nnn[nH]2)cc1	none
Cc1ccc(S(=O)(=O)N2C[C@H]3[C@H]4C(=O)N(C)C(=O)[C@H]4CC(=O)[C@H]3[C@@H]2c2ccccc2F)cc1	CFTR F508del cor 8.4
COc1ccc(S(=O)(=O)N(C)C[C@H]2Oc3ccc(NC(=O)CCCN(C)C)cc3C(=O)N([C@@H](C)CO)C[C@@H]2C)cc1	E-sel inducer 52.0
C[C@@H]1CN(C)C(=O)Cc2ccccc2O[C@@H]1CN(C)C	none (no result: CFTR F508del cor, E-sel inducer)
Cc1ccccc1Nc1nc(N)nc(COC(=O)c2cccc(S(=O)(=O)N(C)C)c2)n1	none
C[C@@H](NC(=O)C[C@@H]1C=C[C@@H](NC(=O)Nc2ccc3c(c2)OCO3)[C@H](CO)O1)c1ccccc1	none
C[C@H](CO)N1C[C@H](C)[C@H](CN(C)S(=O)(=O)c2ccc(F)cc2)OCCCC[C@H](C)Oc2ccc(NC(=O)CCCCCC(=O)Nc3ccccc3N)cc2C1=O	none
COc1ccc(NC(=O)N(C)C[C@@H]2Oc3ccc(NC(=O)Nc4ccc(F)cc4)cc3CC(=O)N([C@H](C)CO)C[C@@H]2C)cc1	none
N#Cc1ccc(-c2ccc([C@H]3[C@@H](CO)N4C(=O)CN(C(=O)Cc5ccccc5)C[C@@H]34)cc2)cc1	none
c1ccc(Cn2c[n+](Cc3ccccc3)cn2)cc1	E-sel inducer 42.8
O=S(=O)(Nc1ccc(F)cc1Cl)c1ccc(-c2cnc(C3CC3)o2)cc1	CFTR F508del cor 14.0 (no result: E-sel inducer)
O=C(c1ccc(Cl)cc1)c1cc([N+](=O)[O-])ccc1N1CCOCC1	none
C[C@H]1CN([C@@H](C)CO)C(=O)c2cc(NC(=O)Cc3cn(C)c4ccccc34)ccc2O[C@@H]1CN(C)Cc1ccc2c(c1)OCO2	none
COc1ccc(NC(=O)N(C)C[C@@H]2OCCCC[C@@H](C)Oc3ccc(NS(=O)(=O)c4ccc(C)cc4)cc3C(=O)N([C@H](C)CO)C[C@H]2C)cc1	none (no result: E-sel inducer)
C[C@H](CO)N1C[C@H](C)[C@H](CN(C)Cc2ccc(C(=O)O)cc2)Oc2ccc(NC(=O)Nc3ccc(F)cc3)cc2CC1=O	none
Cc1nn(C2CCS(=O)(=O)C2)c2nc(C3CC3)cc(C(=O)Nc3cccc(C#N)c3)c12 (centres undefined)	CFTR F508del cor 8.7
C[C@H]1CN([C@@H](C)CO)C(=O)c2cc(NC(=O)Nc3ccc(C(F)(F)F)cc3)ccc2O[C@H]1CN(C)Cc1ccc(Oc2ccccc2)cc1	none
CC(C)NC(=O)N(C)C[C@H]1Oc2ccc(NC(=O)Cn3cnnn3)cc2CC(=O)N([C@H](C)CO)C[C@@H]1C	none
COc1cccc(S(=O)(=O)Nc2ccc3c(c2)C(=O)N(C)[C@H]2CC[C@@H](CC(=O)O)O[C@@H]2CO3)c1	none

Screening data: PubChem, Broad Institute
